# Calls of active or inactive are those of the source. The rule behind the calls is not given here.
# What was measured:
# [1] = molecular target: 72 kDa type IV collagenase (Homo sapiens) (UniProt P08253); assay: Stimulation of MMP2 activity in HUVEC assessed as increase in enzyme activity at 1 uM relative to control
# Outline: (§1)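 HUVEC or CB1 siRNA-knockdown HUVEC (electroporated, 1.5 µg siRNA) grown to 90% confluence in six-well plates, treated with drug (optionally with 1 µM O-1918) with or without UV irradiation (1-15 min, 280-315 nm), 24 h at 37 °C. Conditioned media mixed with DQ gelatin (6 µg/mL), 24 h at 37 °C dark; fluorescence 485/530 nm against collagenase standard curve; triplicate; percent over vehicle, mean ± SEM of three experiments.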
# [2] = molecular target: Matrix metalloproteinase-9 (Homo sapiens) (UniProt P14780); assay: Stimulation of MMP9 activity in CB1 receptor knockout HUVEC assessed as increase in enzyme activity at 1 uM relative to control; assay type: cell-based; outline: as §1
# [3] = molecular target: 72 kDa type IV collagenase (Homo sapiens) (UniProt P08253); assay: Stimulation of MMP2 activity in HUVEC assessed as increase in enzyme activity at 100 nM relative to control; outline: as §1
# [4] = molecular target: 72 kDa type IV collagenase (Homo sapiens) (UniProt P08253); assay: Stimulation of MMP2 activity in HUVEC assessed as increase in enzyme activity at 10 nM relative to control; assay type: cell-based; outline: as §1
# [5] = molecular target: 72 kDa type IV collagenase (Homo sapiens) (UniProt P08253); assay: Stimulation of MMP2 activity in CB1 receptor knockout HUVEC assessed as increase in enzyme activity at 100 nM relative to control; assay type: cell-based; outline: as §1
# [6] = molecular target: 72 kDa type IV collagenase (Homo sapiens) (UniProt P08253); assay: Stimulation of MMP2 activity in CB1 receptor knockout HUVEC assessed as increase in enzyme activity at 1 uM relative to control; assay type: cell-based; outline: as §1
# [7] = molecular target: Matrix metalloproteinase-9 (Homo sapiens) (UniProt P14780); assay: Stimulation of MMP9 activity in CB1 receptor knockout HUVEC assessed as increase in enzyme activity at 100 nM relative to control; outline: as §1
# [8] = molecular target: Matrix metalloproteinase-9 (Homo sapiens) (UniProt P14780); assay: Stimulation of MMP9 activity in HUVEC assessed as increase in enzyme activity at 100 nM relative to control; outline: as §1
# [9] = molecular target: Matrix metalloproteinase-9 (Homo sapiens) (UniProt P14780); assay: Stimulation of MMP9 activity in HUVEC assessed as increase in enzyme activity at 10 nM relative to control; assay type: cell-based; outline: as §1
# [10] = molecular target: Matrix metalloproteinase-9 (Homo sapiens) (UniProt P14780); assay: Stimulation of MMP9 activity in HUVEC assessed as increase in enzyme activity at 1 uM relative to control; assay type: cell-based; outline: as §1
# [11] = molecular target: 72 kDa type IV collagenase (Homo sapiens) (UniProt P08253); assay: Stimulation of MMP2 activity in CB1 receptor knockout HUVEC assessed as increase in enzyme activity at 10 nM relative to control; assay type: cell-based; outline: as §1
# [12] = molecular target: Matrix metalloproteinase-9 (Homo sapiens) (UniProt P14780); assay: Stimulation of MMP9 activity in CB1 receptor knockout HUVEC assessed as increase in enzyme activity at 10 nM relative to control; outline: as §1
# [13] = molecular target: Matrix metalloproteinase-9 (Homo sapiens) (UniProt P14780); assay: Stimulation of MMP9 activity in CB1 receptor knockout HUVEC assessed as increase in enzyme activity in presence of 1 uM anandamide receptor antagonist O-1918 relative to control; assay type: functional, cell-based; outline: as §1
# [14] = molecular target: Cannabinoid receptor 2 (Homo sapiens, UniProt P34972); assay: Displacement of [3H]CP-55-940 from human recombinant CB2 receptor expressed in COS cells; assay type: cell-based
# [15] = system: HUVEC; assay: Stimulation of angiogenesis of CB1 receptor knockout HUVEC assessed as increase in cord length formation after 36 hrs by Matrigel based tube formation assay; assay type: functional
# Outline: (§2)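 HUVEC or CB1 siRNA-knockdown HUVEC at 90% confluence harvested with versene, spun 600g 5 min, resuspended in serum-free RPMI 1640 with drug (optionally 1 µM O-1918); 40 000 cells/well on gelled 1:1 RPMI/Matrigel, with or without UV irradiation, 36 h at 37 °C. Fixed with Diff-Quick; total tube length from three random 10× fields; triplicate, three experiments; percent increase over vehicle, mean ± SEM; bFGF 5 ng/mL positive control.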
# [16] = molecular target: 72 kDa type IV collagenase (Homo sapiens) (UniProt P08253); assay: Stimulation of MMP2 activity in CB1 receptor knockout HUVEC assessed as increase in enzyme activity in presence of 1 uM anandamide receptor antagonist O-1918 relative to control; assay type: functional, cell-based; outline: as §1
# [17] = molecular target: Cannabinoid receptor 1 (Homo sapiens, UniProt P21554); assay: Displacement of [3H]CP-55-940 from human recombinant CB1 receptor expressed in COS cells; assay type: cell-based
# [18] = system: HUVEC; assay: Increase in cell migration of irradiated HUVEC at 10 nM relative to control; assay type: functional, Homo sapiens
# Outline: (§3)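 Cells harvested with versene, resuspended in RPMI 1640 with 0.1% BSA; 30 000 cells loaded in bottom well of 48-well microchemotaxis chamber under collagen IV-coated (0.1 mg/mL) 10 µm polyester filter, inverted 2 h at 37 °C; upper wells given drug in RPMI/0.1% BSA, 6 h at 37 °C. Filters fixed and stained with Diff-Quick; migrated cells counted at well centre, ×20. UV irradiation 1-15 min at 280-315 nm, 10 in. distance.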
# [19] = system: HUVEC; assay: Stimulation of angiogenesis of CB1 receptor knockout irradiated HUVEC assessed as increase in cord length formation after 36 hrs by Matrigel based tube formation assay; assay type: functional, cell-based; conditions: Homo sapiens; outline: as §2
# [20] = system: HUVEC; assay: Increase in cell migration of irradiated HUVEC at 1 uM relative to control; assay type: functional, Homo sapiens; outline: as §3
# [21] = system: HUVEC; assay: Increase in cell migration of irradiated HUVEC at 100 nM relative to control; assay type: functional, Homo sapiens; outline: as §3
# [22] = system: HUVEC; assay: Stimulation of angiogenesis of HUVEC assessed as increase in cord length formation after 36 hrs by Matrigel based tube formation assay; assay type: functional, cell-based; conditions: Homo sapiens; outline: as §2
# [23] = system: HUVEC; assay: Stimulation of angiogenesis of irradiated CB1 receptor knockout HUVEC assessed as increase in cord length formation after 36 hrs at 1 uM in presence of 1 uM anandamide receptor antagonist O-1918 by Matrigel based tube formation assay; assay type: functional, cell-based; conditions: Homo sapiens; outline: as §2
# [24] = system: HUVEC; assay: Stimulation of angiogenesis of irradiated CB1 receptor knockout HUVEC assessed as increase in cord length formation after 36 hrs at 1 uM by Matrigel based tube formation assay; assay type: functional, Homo sapiens; outline: as §2
# [25] = system: HUVEC; assay: Stimulation of angiogenesis of irradiated CB1 receptor knockout HUVEC assessed as increase in cord length formation after 36 hrs at 10 nM by Matrigel based tube formation assay; assay type: functional, Homo sapiens; outline: as §2
# [26] = system: HUVEC; assay: Stimulation of angiogenesis of irradiated CB1 receptor knockout HUVEC assessed as increase in cord length formation after 36 hrs at 100 nM by Matrigel based tube formation assay; assay type: functional, Homo sapiens; outline: as §2
# [27] = system: HUVEC; assay: Stimulation of angiogenesis of irradiated HUVEC assessed as increase in cord length formation after 36 hrs by Matrigel based tube formation assay; assay type: functional, cell-based; conditions: Homo sapiens; outline: as §2
# Matrix metalloproteinase-9 (Homo sapiens), sequence (P14780 whole entry): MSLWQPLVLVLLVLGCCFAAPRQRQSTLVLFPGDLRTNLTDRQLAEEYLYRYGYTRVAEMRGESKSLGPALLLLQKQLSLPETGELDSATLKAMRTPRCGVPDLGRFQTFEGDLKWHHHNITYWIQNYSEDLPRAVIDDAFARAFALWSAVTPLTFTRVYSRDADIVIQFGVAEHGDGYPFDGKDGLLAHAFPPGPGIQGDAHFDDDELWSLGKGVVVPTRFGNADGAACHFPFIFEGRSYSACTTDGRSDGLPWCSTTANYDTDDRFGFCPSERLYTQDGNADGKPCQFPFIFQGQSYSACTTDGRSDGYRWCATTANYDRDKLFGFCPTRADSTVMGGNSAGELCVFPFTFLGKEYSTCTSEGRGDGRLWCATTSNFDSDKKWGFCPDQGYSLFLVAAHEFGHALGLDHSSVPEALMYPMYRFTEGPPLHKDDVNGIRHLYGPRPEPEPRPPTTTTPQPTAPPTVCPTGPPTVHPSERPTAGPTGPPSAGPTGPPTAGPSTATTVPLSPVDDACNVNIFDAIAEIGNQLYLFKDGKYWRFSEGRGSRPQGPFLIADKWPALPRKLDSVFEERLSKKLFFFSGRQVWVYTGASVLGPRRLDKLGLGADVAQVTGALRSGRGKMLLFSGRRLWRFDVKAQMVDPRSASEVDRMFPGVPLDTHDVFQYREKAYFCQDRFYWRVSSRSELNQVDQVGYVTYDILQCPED
# 72 kDa type IV collagenase (Homo sapiens), sequence (P08253 110-660 limits assumed): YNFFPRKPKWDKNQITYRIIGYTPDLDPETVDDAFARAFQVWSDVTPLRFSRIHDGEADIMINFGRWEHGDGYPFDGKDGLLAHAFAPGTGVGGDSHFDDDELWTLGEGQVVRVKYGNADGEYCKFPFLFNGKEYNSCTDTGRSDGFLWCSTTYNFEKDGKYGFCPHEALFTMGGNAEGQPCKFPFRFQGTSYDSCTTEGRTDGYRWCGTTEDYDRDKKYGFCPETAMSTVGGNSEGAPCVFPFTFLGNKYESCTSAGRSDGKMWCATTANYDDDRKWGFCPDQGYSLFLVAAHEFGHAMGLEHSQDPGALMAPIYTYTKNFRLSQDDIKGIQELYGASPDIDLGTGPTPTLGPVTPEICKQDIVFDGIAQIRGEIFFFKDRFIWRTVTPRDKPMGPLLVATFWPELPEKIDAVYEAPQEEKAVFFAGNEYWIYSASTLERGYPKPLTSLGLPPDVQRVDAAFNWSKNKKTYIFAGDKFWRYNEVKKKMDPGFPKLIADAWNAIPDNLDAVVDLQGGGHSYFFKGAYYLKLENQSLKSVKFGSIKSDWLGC
# Cannabinoid receptor 1, sequence (P21554 whole entry): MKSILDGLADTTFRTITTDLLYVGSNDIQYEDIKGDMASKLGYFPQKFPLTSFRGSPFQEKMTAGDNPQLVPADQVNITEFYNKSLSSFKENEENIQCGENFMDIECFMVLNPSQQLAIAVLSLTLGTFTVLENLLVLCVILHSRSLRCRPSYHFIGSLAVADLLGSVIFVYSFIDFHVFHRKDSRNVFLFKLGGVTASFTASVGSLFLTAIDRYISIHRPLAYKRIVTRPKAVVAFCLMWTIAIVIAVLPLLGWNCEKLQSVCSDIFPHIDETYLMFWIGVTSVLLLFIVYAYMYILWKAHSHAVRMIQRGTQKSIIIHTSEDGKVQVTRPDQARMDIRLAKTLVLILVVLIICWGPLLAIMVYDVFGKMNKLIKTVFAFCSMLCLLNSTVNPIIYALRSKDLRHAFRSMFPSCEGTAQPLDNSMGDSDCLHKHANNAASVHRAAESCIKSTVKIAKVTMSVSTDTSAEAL
# Cannabinoid receptor 2, sequence (P34972 whole entry): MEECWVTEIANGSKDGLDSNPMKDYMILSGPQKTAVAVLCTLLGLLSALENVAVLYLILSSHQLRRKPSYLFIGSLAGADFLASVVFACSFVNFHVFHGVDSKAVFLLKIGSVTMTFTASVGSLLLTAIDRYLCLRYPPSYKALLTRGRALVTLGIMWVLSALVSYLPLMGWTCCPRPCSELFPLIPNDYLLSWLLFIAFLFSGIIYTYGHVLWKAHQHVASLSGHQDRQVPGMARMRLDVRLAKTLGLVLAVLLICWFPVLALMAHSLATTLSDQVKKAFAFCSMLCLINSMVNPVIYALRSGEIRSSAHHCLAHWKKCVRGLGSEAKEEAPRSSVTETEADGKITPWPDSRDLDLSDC
SMILES,Activity [1],Activity [2],Activity [3],Activity [4],Activity [5],Activity [6],Activity [7],Activity [8],Activity [9],Activity [10],Activity [11],Activity [12],Activity [13],Activity [16],Activity [18] [%],Activity [19],Activity [20] [%],Activity [21] [%],also measured
CCCCC/C=C\C/C=C\C/C=C\C/C=C\CCCC(=O)N[C@H](C)CO,20%,33%,28%,5%,33%,25%,10%,5%,20%,28%,10%,25%,,,,,,,
C[C@H](CO)NC(=O)CCC/C=C\C/C=C\C/C=C\C/C=C\CCOC(=O)c1cccc2c1OC(C)(C(C)(C)C)O2 (stereo partly drawn),inactive,inactive,inactive,inactive,inactive,inactive,inactive,inactive,inactive,inactive,inactive,inactive,inactive,inactive,27,Active,55,40,Ki [14]: 1020 nM; Activity ([15]; Homo sapiens): Active; Ki [17]: 2800 nM
C[C@H](CO)NC(=O)CCC/C=C\C/C=C\C/C=C\C/C=C\CCOC(=O)c1cc(I)ccc1N=[N+]=[N-],inactive,inactive,inactive,inactive,inactive,inactive,inactive,inactive,inactive,inactive,inactive,inactive,inactive,inactive,18,Dose-dependent effect,54,35,Activity [22]: Dose-dependent effect; Activity [23]: inactive; Activity [24]: 47%; Activity [25]: 21%; Activity [26]: 30%; Activity [15]: 8%; Activity [27]: Active
